# Screens (PubChem BioAssay)
# proKLK7 act: proKLK7 zymogen activators, primary screen, biochemical, fluorescence intensity. activation, % at 7 µM. 0.9% of 370,000 active. purified proKLK7, EDANS-DABCYL substrate fluorescence; 100% is mature enzyme control, 0% vehicle. Kallikrein-7 (Homo sapiens), P49862;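 active = activation above the mean of all tested compounds plus 3 SD, computed per campaign excluding outliers beyond control limits, cut at about 13% in these data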
# CRFR2-BP antag: antagonists of CRF-BP/CRF-R2 complex, primary screen, cell-based, HEK293, calcium dye fluorescence, uHTS. CRF-induced calcium fluorescence. AID 588475, 2011. 0.59% of 350,000 active. inhibition, % at 11.8 µM;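 active = inhibition of the ligand-induced calcium signal above about 50% at the single tested concentration, limit read from the data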
# CRFBP-R2 agonist: agonists of CRF-BP/CRF-R2 complex, primary screen, cell-based, HEK293, calcium dye fluorescence, uHTS; AID 588473, 2011; activation, % at 13.2 µM; 0.46% of 350,000 active; calcium dye fluorescence (FLIPR); percent of saturating CRF peptide response;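 active = activation of at least 50%, plus an integration ratio under a set limit after plate pattern correction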;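 note: plate controls were neutral control wells without compound for no effect and CRF at EC100 for full effect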
# DDE Tn6 FP inh: inhibitors of Tn6 peptide binding to fibrin DD(E), primary screen, biochemical, fluorescence polarization, human fibrin, Tn6 probe; inhibition, % at 8.3 µM; Fibrin DD(E) TRITC-Tn6 fluorescence polarization displacement; AID 720509, 2013; 0.21% of 370,000 active; Fibrinogen beta chain (Homo sapiens), P02675;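 active = inhibition above a per-campaign cutoff: mean of compounds within control limits plus 3 SD, cut at about 15% in these data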;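 note: 0% = median of all compound wells on the plate and 100% = blocking peptide control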
# Target sequence (P02675 whole entry, looked up): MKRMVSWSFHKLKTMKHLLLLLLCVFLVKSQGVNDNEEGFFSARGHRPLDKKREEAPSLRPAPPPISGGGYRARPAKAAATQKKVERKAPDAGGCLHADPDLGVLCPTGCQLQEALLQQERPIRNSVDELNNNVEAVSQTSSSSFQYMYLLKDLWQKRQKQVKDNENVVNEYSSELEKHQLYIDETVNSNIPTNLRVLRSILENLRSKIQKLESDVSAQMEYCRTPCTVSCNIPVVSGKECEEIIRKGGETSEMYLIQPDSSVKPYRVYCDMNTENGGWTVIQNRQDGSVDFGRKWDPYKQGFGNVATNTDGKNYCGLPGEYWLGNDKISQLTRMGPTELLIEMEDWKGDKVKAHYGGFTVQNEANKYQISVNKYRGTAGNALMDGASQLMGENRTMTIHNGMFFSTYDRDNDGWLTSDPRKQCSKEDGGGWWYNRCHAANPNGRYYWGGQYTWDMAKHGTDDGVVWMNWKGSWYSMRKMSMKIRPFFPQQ
# Tn7 DDE FP: inhibitors of Tn7 peptide binding to fibrin DD(E), primary screen, biochemical, fluorescence polarization, human fibrin, Tn7 probe; FP displacement of FITC-Tn7 peptide from fibrin DD(E); 0% = median of compound wells per plate; AID 720508, 2013; inhibition, % at 8.3 µM; 0.13% of 370,000 active; Fibrinogen beta chain (Homo sapiens), P02675;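 active = inhibition above the mean of compounds falling within the control limits plus 3 SD of them, cut at about 14% in these data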;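 note: 0% = plate median of compound wells and 100% = 10 µM Aha-Tn7 peptide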
#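 system = human fibrin DD(E) protein | quantity = DD(E) 2 µM final | medium = Tris/NaCl/CaCl2 buffer, pH 7.8 | also added = labelled Tn7 tracer, 0.1 µM | compound dosing = single point at 8.3 µM | timing = compound with protein 10 min, then 3 h after probe, room temperature | signal = FP measurement | benchmarks = Aha-Tn7 high control | repeats = one replicate per compound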
# CendR NRP1 mod: modulators of CendR peptide binding to NRP-1, primary screen, biochemical, fluorescence polarization, uHTS. FAM-RPARPAR peptide binding to NRP-1. Neuropilin-1 (Homo sapiens), O14786. 0.85% of 360,000 active. inhibition, % at 25 µM. AID 602438, 2012;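 active = inhibition or corrected inhibition above about 18%, plus a signal ratio from 0.5 to 1.5, limit read from the data, passing the limit was not always enough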
# An asterisk follows results filed as active; · = no result shown. Most compounds without a hit are left out; they make up all but 2.9% or so of the library.
SMILES,proKLK7 act,CRFR2-BP antag,CRFBP-R2 agonist,DDE Tn6 FP inh,Tn7 DDE FP,CendR NRP1 mod
COc1ccc(CNS(=O)(=O)c2cc3c(cc2Br)CC(C)N3C(C)=O)cc1 (stereo not drawn),0,·,·,6,-1,·
CSc1nnc(-c2cc(Br)ccc2N=Cc2c(C)[nH]n(-c3ccccc3)c2=O)c(=O)[nH]1,0,-6,-1,-1,-8,18*
CN(Cc1ccc(F)cc1)C(=O)c1cccc(OC2CCN(C3CCCC3)CC2)c1,0,7,-1,3,5,26*
Cc1ccc(CNC(=O)CS(=O)(=O)CC(=O)O)cc1,0,-4,0,3,-3,21*
O=C(c1ccccc1)N1CC[C@H]2[C@H](CCCN2Cc2ccccc2)C1,0,·,·,1,-3,·
Cc1onc(-c2ccccc2)c1C(=O)NNC(=S)NC(=O)c1ccc(Cl)cc1Cl,-1,-137,217*,-4,-1,-6
CCc1ccc(Cn2c(=O)n(Cc3ccc(C(=O)NCCCOC)cc3)c(=O)c3ccccc32)cc1,1,·,·,-1,7,·
C[C@H]1CCC/C=C/C(=O)c2c(cc(O)c(Cl)c2O)CC(=O)O1,0,·,·,-1,-3,·
O=C(OC12CCCN(C1)/C(=C/c1ccc(Cl)cc1)C2)c1cccc(F)c1 (stereo not drawn),-1,·,·,-2,-5,·
CNc1nc(NCc2ccccc2)c2sccc2n1,0,·,·,-3,-2,-13
COc1cccc(Cn2cc(COC(=O)N(C)Cc3ccccc3)nn2)c1,0,·,·,2,2,·
O=C(NC1(C(F)(F)F)C(=O)Nc2c1c(=O)[nH]c(=O)n2Cc1ccccc1)c1ccc(Cl)cc1 (stereo not drawn),0,62*,0,2,6,6
Cc1cn2c(N)c(C=C3C=C(Cl)C(=O)C(Cl)=C3)c(=O)nc2s1,0,-131,117*,-8,1,-35
C/C(=N\N=c1/sc2ccccc2n1C)c1ccccn1,1,-3,0,-4,4,26*
CCOC(=O)c1sc(NC(=O)c2cccc(S(=O)(=O)N(CC)CC)c2)cc1C,-10,1,-1,-4,0,2
COC(=O)c1cc(OC)c(OC)cc1NC(=O)c1c(-c2ccccc2)noc1C,·,68*,-1,·,·,4
COC(=O)C[C@@H]1CC[C@@H]2[C@H](COc3ccc(NC(=O)Nc4c(C)noc4C)cc3C(=O)N2C)O1,0,·,·,5,-4,·
CC1(C)CSC(=NCc2ccccc2)N1C(=O)c1cccc([N+](=O)[O-])c1,0,-95,273*,-1,-3,10
N#C/C(=C\C=C\c1ccccc1[N+](=O)[O-])C(=O)NC1CCCCC1,·,-20,-1,·,·,16
COCCCNS(=O)(=O)c1ccccc1,0,4,-1,-2,-11,-1
O=C(OC12CCCN(C1)/C(=C/c1ccc(Cl)cc1)C2)c1ccc(F)cc1 (stereo not drawn),0,·,·,-2,-5,·
Cc1cccc2cc3c(NC(=O)C(C)C)nn(C)c3nc12,0,-38,0,5,-2,-18
O=c1[nH][nH]c2cc(=O)n(-c3cccc(C(F)(F)F)c3)nc12,0,3,-1,-2,5,26*
COc1ccccc1-c1noc(Cn2cc(S(=O)(=O)N3CCCC3)ccc2=O)n1,0,-3,2,-6,-3,18*
COc1cc(C2CC(=O)Oc3c(C(CCN4CCCC(C)C4)c4ccc(N(C)C)cc4)c(OC)cc(OC)c32)cc(OC)c1OC (stereo not drawn),1,-4,0,-6,-1,25*
O=c1cc[nH]c2c1ccc1c(=O)cc[nH]c12,-61,6,0,-3,-8,8
COc1ccc(S(=O)(=O)N2CC(=O)Nc3ccccc32)cc1,2,6,-1,3,-4,-7
